Measurements from different studies.
Lines come from different studies, so protocols differ.
Target: Serine/threonine-protein kinase WNK3 (WNK3, Homo sapiens, UniProt Q9BYP7)

Nc1ncnc2occ(-c3ccc(NC(=O)Nc4cc(C(F)(F)F)ccc4F)cc3)c12 — remaining signal (cell-free assay; inhibitor; 20 µM): 58%
CCCOc1ccc(OC)c(F)c1C(=O)c1ccc(C(=O)N[C@@H]2CNC[C@H]2NC(=O)c2ccc3[nH]ncc3c2)cc1 — remaining activity (enzyme activity; inhibitor; 10 µM): 95%
CCC(=N\O)/C(C)=C/c1ccc(F)cc1 — remaining binding (cell-free assay; competition with immobilised ligand; 1 µM): 75%
CN1CC(Oc2cnc(C#N)cc2-c2ccn3nc(NC(=O)C4CC4)cc3c2)C1 — inhibition (enzyme activity; inhibitor; 1 µM): -5%
CNCc1ccccc1-c1csc([C@@H](C)Nc2nc(C)nc3cc(OC)c(OC)cc23)c1 — remaining binding (cell-free assay; competition with immobilised ligand; 1 µM): 100%
Cc1ccc(NC(=O)c2ccc(C)c(C(F)(F)F)c2)cc1C#Cc1nn(C2CCC(O)CC2)c2ncnc(N)c12 (centres unmarked) — remaining signal (cell-free assay; 10 µM): 39%
FC(F)(F)c1ccc2c(c1)nc(-c1cccnc1)n2C1CC1 — remaining binding (cell-free assay; competition with immobilised ligand; 1 µM): 100%
N#CCCc1ccc2c(c1)-c1[nH]c3ccc([N+](=O)[O-])cc3c1CC(=O)N2 — remaining signal (cell-free assay; 0.5 µM): 96.5%
CC(C)(C)c1nc(-c2cccc(NS(=O)(=O)c3c(F)cccc3F)c2F)c(-c2ccnc(N)n2)s1 — remaining activity (enzyme activity; inhibitor; radiometric; 1 µM): 89%
CCN(CC)c1ccc(C2=NNC(=O)CC2C)cc1[N+](=O)[O-] (centres unmarked) — remaining activity (enzyme activity; inhibitor; 10 µM): 105%
CCN(CC)CCNC(=O)c1c(C)[nH]c(/C=C2\C(=O)Nc3ccc(F)cc32)c1C — inhibition (enzyme activity; inhibitor; 0.3 µM): -4%
C[C@H](c1ccnc(Nc2nc3ccc(-c4cc(N(C)C)ncn4)cc3[nH]2)c1)N1CCN(C(=O)CC(F)(F)F)CC1 — remaining binding (cell-free assay; competition with immobilised ligand; 0.1 µM): 100%
Cc1ccc(Nc2nccc(N(C)c3ccc4c(C)n(C)nc4c3)n2)cc1S(N)(=O)=O — inhibition (enzyme activity; inhibitor; 0.3 µM): -4%
O=C1Nc2ccc(Cl)cc2C1=Cc1cc(Cl)c(O)c(Cl)c1 — remaining signal (cell-free assay; 0.5 µM): 90.7%
CNC(=O)c1cc(Oc2ccc(NC(=O)Nc3ccc(Cl)c(C(F)(F)F)c3)cc2)ccn1 — inhibition (enzyme activity; inhibitor; 0.3 µM): -6%
CC(C)(O)c1cncc(-c2nc3ccc(F)cc3n2C2CC2)c1 — remaining binding (cell-free assay; competition with immobilised ligand; 1 µM): 100%
O=C(Nc1cnn(-c2csc(C(=O)NC3COC3)c2)c1)Nc1ccccc1Cl — remaining activity (enzyme activity; inhibitor; 5 µM): 99.5%
